Consider 20 molecules from ChEMBL document CHEMBL1671618, “Functional cloning and characterization of the multidrug efflux pumps NorM from Neisseria gonorrhoeae and YdhE from Escherichia coli” (Antimicrob Agents Chemother, 2008).

The subject of assay [1] is Escherichia coli. The experiment in a line: Antimicrobial activity against AcrAB-deficient Escherichia coli AG100AX harboring pBADomeganorM plasmid containing Neisseria gonorrhoeae multidrug efflux pump NorM after 18 to 24 hrs by two fold dilution method. Format: functional.
For assay [2], the system named is Escherichia coli. Description: Antimicrobial activity against AcrAB-deficient Escherichia coli AG100AX harboring pBAD plasmid after 18 to 24 hrs by two fold dilution method. The format is functional. The method in brief: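 Twofold agar dilution on LB agar containing the antimicrobial, inoculum 10⁴ CFU/spot. Growth was scored after 18–24 h at 37°C, and each MIC determination was repeated at least four times.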

For assay [3], the system named is Escherichia coli. The experiment in a line: Antimicrobial activity against AcrAB-deficient Escherichia coli AG100AX harboring pBADomegaydhE plasmid containing Escherichia coli multidrug efflux pump YdhE after 18 to 24 hrs by two fold dilution method. The format is functional.
Assay [4] has as its system Neisseria gonorrhoeae. The experiment in a line: Inhibition of Neisseria gonorrhoeae FA19 multidrug efflux protein NorM expressed in Escherichia coli AG100AX assessed as increase in Norfloxacin accumulation at 100 uM after 15 mins by fluorimetric assay. The method in brief: (§1)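 AG100AX cells carrying the pBAD-based plasmid were grown in LB with 0.01% L-arabinose at 37°C to OD600 1.0, washed, and resuspended to OD600 1.0 in 0.1 M Tris-HCl pH 7.0. Norfloxacin (100 μM final) or ethidium bromide (20 μg/ml final) was added and samples taken over time. CCCP (100 μM final) was added at 15 min. After a further 15 min, CCCP was removed and cells re-energized with 0.4% glucose. Maximum fluorescence was normalized to 100%.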

Assay [5] deals with T1, Multidrug resistance protein MdtK (Escherichia coli (strain K12)) (UniProt P37340).
T1 sequence (whole entry): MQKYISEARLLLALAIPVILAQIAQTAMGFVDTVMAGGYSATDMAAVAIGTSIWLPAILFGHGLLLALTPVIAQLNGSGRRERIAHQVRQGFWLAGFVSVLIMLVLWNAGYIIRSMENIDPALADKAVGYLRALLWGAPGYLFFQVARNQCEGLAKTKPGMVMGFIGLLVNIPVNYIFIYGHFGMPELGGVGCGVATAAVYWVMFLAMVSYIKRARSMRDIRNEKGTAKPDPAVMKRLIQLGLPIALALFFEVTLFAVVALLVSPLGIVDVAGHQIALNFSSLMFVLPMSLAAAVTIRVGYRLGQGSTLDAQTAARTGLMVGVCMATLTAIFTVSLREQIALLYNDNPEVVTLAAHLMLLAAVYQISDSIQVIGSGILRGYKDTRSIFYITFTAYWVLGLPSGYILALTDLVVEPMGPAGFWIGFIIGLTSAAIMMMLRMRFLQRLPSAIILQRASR
The experiment in a line: Inhibition of Escherichia coli K-12 multidrug efflux protein YdhE expressed in Escherichia coli AG100AX assessed as assessed as increase in Norfloxacin accumulation at 100 uM after 15 mins by fluorimetric assay. An outline of the steps: as §1

Assay [6] has as its system Neisseria gonorrhoeae. Description: Inhibition of Neisseria gonorrhoeae FA19 multidrug efflux protein NorM expressed in Escherichia coli AG100AX assessed as increase in ethidium bromide accumulation at 100 uM after 15 mins by fluorimetric assay. The method in brief:
as §1

Assay [7] has as its target T1, Multidrug resistance protein MdtK (Escherichia coli (strain K12)). Description: Inhibition of Escherichia coli K-12 multidrug efflux protein YdhE expressed in Escherichia coli AG100AX assessed as assessed as increase in ethidium bromide accumulation at 100 uM after 15 mins by fluorimetric assay. An outline of the steps: as §1
The target is the same in assay [8]. The experiment in a line: Activity of Escherichia coli K-12 multidrug efflux protein YdhE expressed in Escherichia coli AG100AX assessed as reduction in compound accumulation by fluorimetric assay. An outline of the steps:
as §1

For assay [9], the system named is Neisseria gonorrhoeae. The experiment in a line: Activity of Neisseria gonorrhoeae FA19 multidrug efflux protein NorM expressed in Escherichia coli AG100AX assessed as reduction in compound accumulation by fluorimetric assay. The method in brief: as §1
Assay [10] in a line: Binding affinity to Neisseria gonorrhoeae FA19 multidrug efflux protein NorM expressed in Escherichia coli AG100AX in presence of 0.02% DDM surfactant by fluorescence polarization assay. Background: Polarisation of emitted light reports the rotation of a fluorescent probe.
In assay [11] the target is T2, Multidrug resistance protein MdtK (Escherichia coli (strain K12), UniProt P37340).
T2 sequence (P37340 whole entry): T1 sequence (whole entry)
The experiment in a line: Binding affinity to Escherichia coli K-12 multidrug efflux protein YdhE […] in presence of 0.02% DDM surfactant by fluorescence polarization assay.

Assay [12] relates to Neisseria gonorrhoeae. Description: Activity of Neisseria gonorrhoeae FA19 multidrug efflux protein NorM expressed in Escherichia coli AG100AX assessed as reduction in compound accumulation in presence of 100 mM NaCl by fluorimetric assay. The method in brief: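 Arabinose-induced (0.01%) AG100AX cells at OD600 1.0 were held in 0.1 M Tris-HCl pH 7.0 with ethidium bromide (20 μg/ml final), then 100 mM NaCl, or KCl for comparison, was added. At each time point a 1-ml sample was centrifuged at 4°C and washed, and fluorescence read at ex 500/em 580 nm.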

Converted amounts (≈) assume the structure as drawn. The source made the active and inactive calls. The rule behind the calls is not given here.

The term MIC denotes the least concentration at which growth counts as inhibited. A word on the Kd: it is the concentration at which binding is half-saturated.

With `COc1ccc2cc3[n+](cc2c1OC)CCc1cc2c(cc1-3)OCO2.[Cl-]` [BERBERINE CHLORIDE], the MIC in the assay with Escherichia coli [1] turned out to be 250 µg/mL; with Escherichia coli [2], 31.2 µg/mL; in the assay on Escherichia coli [3] it was 250 µg/mL.
With `N#CC(C#N)=NNc1cccc(Cl)c1` [CARBONYL CYANIDE M-CHLOROPHENYLHYDRAZONE], the MIC with Escherichia coli [1], in the assay with Escherichia coli [2] and against Escherichia coli [3] was 6.25 µg/mL (≈ 30.5 µM) in each case. Moreover, the inhibition result (in the assay with Neisseria gonorrhoeae [4]; in assay [5]; with Neisseria gonorrhoeae [6]; in assay [7]) was “Active” throughout.
Turning to `O=C(N[C@H](CO)[C@H](O)c1ccc([N+](=O)[O-])cc1)C(Cl)Cl` [CHLORAMPHENICOL], the MIC against Escherichia coli [1], against Escherichia coli [2] and in the assay with Escherichia coli [3] was 0.625 µg/mL (≈ 1.93 µM) in each case.
Regarding `O=C(O)c1cn(C2CC2)c2cc(N3CCNCC3)c(F)cc2c1=O` [CIPROFLOXACIN], the outcome (in assay [8]; in the assay on Neisseria gonorrhoeae [9]) was Active. Further, the Kd in assay [10] came to 121 µM; in [11] it was 90.9 µM.
As for `COc1cccc2c1C(=O)c1c(O)c3c(c(O)c1C2=O)C[C@@](O)(C(=O)CO)C[C@@H]3O[C@H]1C[C@H](N)[C@H](O)[C@H](C)O1` [DOXORUBICIN], the minimal inhibitory concentration (MIC) with Escherichia coli [1] amounted to 6.25 µg/mL (≈ 11.5 µM); in the assay with Escherichia coli [2], 1.56 µg/mL (≈ 2.87 µM); with Escherichia coli [3], 6.25 µg/mL (≈ 11.5 µM).
As to `CCn1cc(C(=O)O)c(=O)c2cc(F)c(N3CCNCC3)nc21` [ENOXACIN], the minimum inhibitory concentration (MIC) in the assay on Escherichia coli [1] was 0.063 µg/mL (≈ 0.197 µM); against Escherichia coli [2], 0.031 µg/mL (≈ 0.0968 µM); against Escherichia coli [3], 0.063 µg/mL (≈ 0.197 µM).
Consider `CN(C)c1ccc(C(=C2C=CC(=[N+](C)C)C=C2)c2ccc(N(C)C)cc2)cc1.[Cl-]` [GENTIAN VIOLET], for which the MIC came out at 2.5 µg/mL with Escherichia coli [1], 0.625 µg/mL in the assay on Escherichia coli [2] and 2.5 µg/mL against Escherichia coli [3].
In the case of `CC[n+]1c(-c2ccccc2)c2cc(N)ccc2c2ccc(N)cc21.[Br-]` [HOMIDIUM BROMIDE], the MIC against Escherichia coli [1] stood at 15.6 µg/mL; in the assay on Escherichia coli [2] it was 7.81 µg/mL; in the assay with Escherichia coli [3], 15.6 µg/mL. Moreover, the result (in assay [8]; in the assay on Neisseria gonorrhoeae [9]; with Neisseria gonorrhoeae [12]) was Active. In addition, the Kd in [10] stood at 12.3 µM; in assay [11], 9.8 µM.
On to `CCn1cc(C(=O)O)c(=O)c2cc(F)c(N3CCNC(C)C3)c(F)c21` (stereo not drawn) [LOMEFLOXACIN], for which the minimal inhibitory concentration (MIC) against Escherichia coli [1] was 0.032 µg/mL (≈ 0.0911 µM); with Escherichia coli [2], 0.016 µg/mL (≈ 0.0455 µM); against Escherichia coli [3] it was 0.016 µg/mL (≈ 0.0455 µM).
For `CN(C)c1ccc(O)c2c1C[C@H]1C[C@H]3[C@H](N(C)C)C(O)=C(C(N)=O)C(=O)[C@@]3(O)C(O)=C1C2=O` [MINOCYCLINE], the minimal inhibitory concentration (MIC) with Escherichia coli [1], with Escherichia coli [2] and against Escherichia coli [3] was 0.625 µg/mL (≈ 1.37 µM) each time.
As to `CCn1cc(C(=O)O)c(=O)c2ccc(C)nc21` [NALIDIXIC ACID], the MIC with Escherichia coli [1], in the assay with Escherichia coli [2] and in the assay on Escherichia coli [3] was 0.625 µg/mL (≈ 2.69 µM) in each case.
As to `CCn1cc(C(=O)O)c(=O)c2cc(F)c(N3CCNCC3)cc21` [NORFLOXACIN], the figures for the MIC against Escherichia coli [1], with Escherichia coli [2] and with Escherichia coli [3] were 0.032 µg/mL (≈ 0.1 µM), 0.008 µg/mL (≈ 0.0251 µM) and 0.016 µg/mL (≈ 0.0501 µM), respectively. The result with Neisseria gonorrhoeae [12] was Active. Also, the values for the dissociation constant Kd in assay [10] and in assay [11] were 126 µM and 98.4 µM, respectively.
On to `CO[C@@H]1[C@@H](OC(N)=O)[C@@H](O)[C@H](Oc2ccc3c(O)c(NC(=O)c4ccc(O)c(CC=C(C)C)c4)c(=O)oc3c2C)OC1(C)C` [NOVOBIOCIN], for which the minimal inhibitory concentration (MIC) against Escherichia coli [1] is 3.12 µg/mL (≈ 5.1 µM); in the assay on Escherichia coli [2], 1.56 µg/mL (≈ 2.55 µM); against Escherichia coli [3], 3.12 µg/mL (≈ 5.1 µM).
Consider `C[n+]1ccc(-c2cc[n+](C)cc2)cc1.[Cl-].[Cl-]` [PARAQUAT DICHLORIDE], for which the minimum inhibitory concentration (MIC) against Escherichia coli [1], in the assay on Escherichia coli [2] and against Escherichia coli [3] was 156 µg/mL each time.
Regarding `Nc1ccc2cc3ccc(N)cc3nc2c1` [PROFLAVINE], the minimum inhibitory concentration (MIC) against Escherichia coli [1] stood at 12.5 µg/mL (≈ 59.7 µM); with Escherichia coli [2], 6.25 µg/mL (≈ 29.9 µM); against Escherichia coli [3], 12.5 µg/mL (≈ 59.7 µM).
On to `CN[C@@H]1[C@H](O[C@H]2[C@H](O[C@H]3[C@H](O)[C@@H](O)[C@H](N=C(N)N)[C@@H](O)[C@@H]3N=C(N)N)O[C@@H](C)[C@]2(O)C=O)O[C@@H](CO)[C@H](O)[C@H]1O` [STREPTOMYCIN], for which the minimum inhibitory concentration (MIC) against Escherichia coli [1], against Escherichia coli [2] and against Escherichia coli [3] was over 50000 µg/mL each time.
As for `CN(C)[C@@H]1C(O)=C(C(N)=O)C(=O)[C@@]2(O)C(O)=C3C(=O)c4c(O)cccc4[C@@](C)(O)[C@H]3C[C@@H]12` [TETRACYCLINE], the minimal inhibitory concentration (MIC) against Escherichia coli [1], against Escherichia coli [2] and against Escherichia coli [3] was 1.25 µg/mL (≈ 2.81 µM) throughout.
As for `[Cl-].c1ccc([P+](c2ccccc2)(c2ccccc2)c2ccccc2)cc1` [TETRAPHENYLPHOSPHONIUM CHLORIDE], the MIC in the assay with Escherichia coli [1] stood at 25 µg/mL; against Escherichia coli [2], 12.5 µg/mL; against Escherichia coli [3], 25 µg/mL.
As for `CN[C@H](CC(C)C)C(=O)N[C@H]1C(=O)N[C@@H](CC(N)=O)C(=O)N[C@H]2C(=O)N[C@H]3C(=O)N[C@H](C(=O)N[C@H](C(=O)O)c4cc(O)cc(O)c4-c4cc3ccc4O)[C@H](O)c3ccc(c(Cl)c3)Oc3cc2cc(c3O[C@@H]2O[C@H](CO)[C@@H](O)[C@H](O)[C@H]2O[C@H]2C[C@](C)(N)[C@H](O)[C@H](C)O2)Oc2ccc(cc2Cl)[C@H]1O` [VANCOMYCIN], the minimum inhibitory concentration (MIC) in the assay with Escherichia coli [1], against Escherichia coli [2] and in the assay on Escherichia coli [3] was 250 µg/mL (≈ 173 µM) each time.
Turning to GENTAMICIN, the MIC against Escherichia coli [1], against Escherichia coli [2] and with Escherichia coli [3] was 2.5 µg/mL throughout.
